The target of assay [1] is T1, Stromelysin-1 (Homo sapiens, UniProt P08254). Nature of the assay: Inhibition of human recombinant MMP3 catalytic domain incubated for 20 mins by fluorimetric assay. In outline: (§1)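 Diluted recombinant MMP enzyme pre-incubated 20 min at room temperature with varied inhibitor concentrations in 50 mM Tris–HCl, 150 mM NaCl, 5 mM CaCl2, 0.05% Brij-35, pH 7.5; total assay volume 100 µl.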

In assay [2] the target is T1, Stromelysin-1. Description: Inhibition of human recombinant MMP3 catalytic domain at 10 uM incubated for 20 mins by fluorimetric assay. In outline: as §1
Assay [3] has as its target T2, Matrix metalloproteinase-9 (Homo sapiens, UniProt P14780). Nature of the assay: Inhibition of human recombinant MMP9 catalytic domain incubated for 20 mins by fluorimetric assay. The essentials: as §1
Assay [4] concerns the target T2, Matrix metalloproteinase-9. Description: Inhibition of human recombinant MMP9 catalytic domain at 10 uM incubated for 20 mins by fluorimetric assay. The essentials:
as §1

Assay [5] addresses T3, Interstitial collagenase (Homo sapiens) (UniProt P03956).
T3 sequence (whole entry): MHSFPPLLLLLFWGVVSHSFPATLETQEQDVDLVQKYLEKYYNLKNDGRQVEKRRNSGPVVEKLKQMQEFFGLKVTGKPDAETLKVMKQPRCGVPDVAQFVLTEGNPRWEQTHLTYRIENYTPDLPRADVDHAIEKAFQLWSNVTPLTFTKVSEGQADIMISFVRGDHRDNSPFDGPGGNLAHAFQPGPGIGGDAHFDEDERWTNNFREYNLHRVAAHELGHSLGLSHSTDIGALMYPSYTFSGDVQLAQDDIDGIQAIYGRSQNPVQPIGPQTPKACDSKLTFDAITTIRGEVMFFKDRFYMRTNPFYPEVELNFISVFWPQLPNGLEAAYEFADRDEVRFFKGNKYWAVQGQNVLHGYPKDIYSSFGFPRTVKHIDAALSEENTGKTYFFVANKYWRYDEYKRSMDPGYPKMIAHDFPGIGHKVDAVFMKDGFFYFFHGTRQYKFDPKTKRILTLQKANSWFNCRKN
Description: Inhibition of human recombinant MMP1 catalytic domain at 10 uM incubated for 20 mins by fluorimetric assay. In outline: as §1

Assay [6] addresses T4, Interstitial collagenase (Homo sapiens, UniProt P03956).
T4 sequence (P03956 whole entry): T3 sequence (whole entry)
Nature of the assay: Inhibition of human recombinant MMP1 catalytic domain incubated for 20 mins by fluorimetric assay. In outline:
as §1

In assay [7] the target is T5, 72 kDa type IV collagenase (Homo sapiens, UniProt P08253). Description: Inhibition of human recombinant MMP2 catalytic domain incubated for 20 mins by fluorimetric assay. In outline:
as §1
Target sequence in this assay (P08253 whole entry, the tested form may be a part): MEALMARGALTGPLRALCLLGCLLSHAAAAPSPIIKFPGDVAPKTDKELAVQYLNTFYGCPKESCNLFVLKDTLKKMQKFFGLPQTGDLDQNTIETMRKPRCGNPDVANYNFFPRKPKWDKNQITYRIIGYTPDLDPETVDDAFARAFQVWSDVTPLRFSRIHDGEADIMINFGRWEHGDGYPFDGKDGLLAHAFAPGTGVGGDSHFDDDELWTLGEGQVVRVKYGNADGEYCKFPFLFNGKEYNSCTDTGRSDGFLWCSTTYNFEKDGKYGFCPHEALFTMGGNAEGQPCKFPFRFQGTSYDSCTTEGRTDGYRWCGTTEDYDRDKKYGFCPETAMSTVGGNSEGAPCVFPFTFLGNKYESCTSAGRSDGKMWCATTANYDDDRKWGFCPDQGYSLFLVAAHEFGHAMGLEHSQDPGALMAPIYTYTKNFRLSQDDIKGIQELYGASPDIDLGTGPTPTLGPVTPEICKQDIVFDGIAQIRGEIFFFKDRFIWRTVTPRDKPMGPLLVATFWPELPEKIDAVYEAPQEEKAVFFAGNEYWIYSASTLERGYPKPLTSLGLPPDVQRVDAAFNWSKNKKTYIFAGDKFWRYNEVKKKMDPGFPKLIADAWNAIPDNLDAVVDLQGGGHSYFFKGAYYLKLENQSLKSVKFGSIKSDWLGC

The target in assay [8] is T5, 72 kDa type IV collagenase. Nature of the assay: Inhibition of human recombinant MMP2 catalytic domain at 10 uM incubated for 20 mins by fluorimetric assay. In outline: as §1
Target sequence in this assay (P08253 110-660 limits assumed): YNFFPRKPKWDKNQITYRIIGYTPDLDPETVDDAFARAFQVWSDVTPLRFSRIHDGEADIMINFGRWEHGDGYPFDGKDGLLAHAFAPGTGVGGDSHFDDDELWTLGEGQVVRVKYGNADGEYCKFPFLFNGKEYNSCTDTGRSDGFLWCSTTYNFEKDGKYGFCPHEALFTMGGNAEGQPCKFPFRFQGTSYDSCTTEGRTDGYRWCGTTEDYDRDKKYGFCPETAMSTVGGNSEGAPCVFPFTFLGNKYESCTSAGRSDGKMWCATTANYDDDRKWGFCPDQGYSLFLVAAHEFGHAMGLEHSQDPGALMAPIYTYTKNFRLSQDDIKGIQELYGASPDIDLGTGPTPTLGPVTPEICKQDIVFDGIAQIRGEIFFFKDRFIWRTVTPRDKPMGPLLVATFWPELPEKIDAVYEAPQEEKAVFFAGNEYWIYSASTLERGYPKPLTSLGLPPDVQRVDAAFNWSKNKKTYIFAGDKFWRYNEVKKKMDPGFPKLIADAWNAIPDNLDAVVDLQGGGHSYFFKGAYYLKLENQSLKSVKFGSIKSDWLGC
In assay [9] the target is T6, Macrophage metalloelastase (Homo sapiens, UniProt P39900). Description: Inhibition of human recombinant MMP12 catalytic domain at 10 uM incubated for 20 mins by fluorimetric assay. In outline: as §1
T6 sequence (P39900 whole entry, the tested form may be a part): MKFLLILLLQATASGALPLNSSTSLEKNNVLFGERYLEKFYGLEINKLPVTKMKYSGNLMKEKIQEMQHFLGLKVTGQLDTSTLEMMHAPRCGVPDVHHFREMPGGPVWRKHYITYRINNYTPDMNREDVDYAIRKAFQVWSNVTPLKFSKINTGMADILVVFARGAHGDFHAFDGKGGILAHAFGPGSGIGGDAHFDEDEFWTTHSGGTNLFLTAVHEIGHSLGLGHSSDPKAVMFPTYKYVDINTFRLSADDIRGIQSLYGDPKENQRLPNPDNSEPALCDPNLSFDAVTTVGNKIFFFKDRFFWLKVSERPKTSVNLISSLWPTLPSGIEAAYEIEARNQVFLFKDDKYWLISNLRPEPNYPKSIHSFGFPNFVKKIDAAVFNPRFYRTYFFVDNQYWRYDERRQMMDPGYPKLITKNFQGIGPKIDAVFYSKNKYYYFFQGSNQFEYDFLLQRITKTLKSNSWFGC
Assay [10] addresses T7, Collagenase 3 (Homo sapiens, UniProt P45452). Description: Inhibition of human recombinant MMP13 catalytic domain incubated for 20 mins by fluorimetric assay. In outline:
as §1

The target of assay [11] is T6, Macrophage metalloelastase. Nature of the assay: Inhibition of human recombinant MMP12 catalytic domain incubated for 20 mins by fluorimetric assay. The essentials:
as §1

The target in assay [12] is T7, Collagenase 3. Description: Inhibition of human recombinant MMP13 catalytic domain at 10 uM incubated for 20 mins by fluorimetric assay. The essentials:
as §1

By IC50 is commonly meant the point on the concentration scale where inhibition reaches its midpoint. The term inhibition denotes how much of the control response was suppressed.

Each structure is given as a SMILES string.

T1 sequence (P08254 whole entry, the tested form may be a part): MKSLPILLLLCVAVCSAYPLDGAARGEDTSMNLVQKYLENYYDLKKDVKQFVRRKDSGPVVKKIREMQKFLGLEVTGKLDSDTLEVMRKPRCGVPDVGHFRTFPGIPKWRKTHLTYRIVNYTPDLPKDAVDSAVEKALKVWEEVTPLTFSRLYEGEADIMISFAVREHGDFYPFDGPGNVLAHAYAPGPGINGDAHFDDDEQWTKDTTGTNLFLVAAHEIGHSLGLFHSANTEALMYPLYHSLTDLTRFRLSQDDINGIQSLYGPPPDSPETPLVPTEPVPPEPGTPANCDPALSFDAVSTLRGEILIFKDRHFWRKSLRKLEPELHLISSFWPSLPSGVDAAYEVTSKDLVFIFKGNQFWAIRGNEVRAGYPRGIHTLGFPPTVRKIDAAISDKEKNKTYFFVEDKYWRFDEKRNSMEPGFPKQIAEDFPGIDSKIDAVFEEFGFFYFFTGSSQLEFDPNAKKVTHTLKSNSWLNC
T2 sequence (P14780 whole entry, the tested form may be a part): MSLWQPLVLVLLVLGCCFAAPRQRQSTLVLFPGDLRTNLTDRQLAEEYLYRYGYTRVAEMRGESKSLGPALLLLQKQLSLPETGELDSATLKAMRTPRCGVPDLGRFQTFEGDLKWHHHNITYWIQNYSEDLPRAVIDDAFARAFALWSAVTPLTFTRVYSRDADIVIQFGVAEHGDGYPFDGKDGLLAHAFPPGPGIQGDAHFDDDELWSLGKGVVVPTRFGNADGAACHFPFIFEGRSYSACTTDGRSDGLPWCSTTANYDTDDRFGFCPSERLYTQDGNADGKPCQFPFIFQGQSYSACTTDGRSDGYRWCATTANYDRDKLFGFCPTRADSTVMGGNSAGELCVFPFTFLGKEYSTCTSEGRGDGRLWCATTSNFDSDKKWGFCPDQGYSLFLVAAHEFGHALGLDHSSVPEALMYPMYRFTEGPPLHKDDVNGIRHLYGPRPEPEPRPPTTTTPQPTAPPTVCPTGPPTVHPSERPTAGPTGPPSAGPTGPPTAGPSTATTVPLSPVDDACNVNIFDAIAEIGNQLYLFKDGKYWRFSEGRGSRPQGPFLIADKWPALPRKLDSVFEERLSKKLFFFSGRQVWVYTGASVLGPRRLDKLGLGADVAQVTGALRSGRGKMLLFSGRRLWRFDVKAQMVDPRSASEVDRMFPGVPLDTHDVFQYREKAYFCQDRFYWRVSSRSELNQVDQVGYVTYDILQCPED

For the compound `COc1ccc(S(=O)(=O)N2CC(C)(C)CN(S(=O)(=O)c3ccc(OC)cc3)C2C(=O)NO)cc1`, the IC50 was 0.0286 µM in assay [1] and 0.0018 µM in [3]. The inhibition in assay [2] and in assay [4] was above 30% in each case.

Take `O=c1c2cc(O)c(O)cc2oc2cc(O)cc(O)c12`: the inhibition in [5] is above 30%. Further, in [6], the IC50 worked out at 11.4 µM.

Regarding `COC(=O)C1(O)CC(O)C(O)C(OC(=O)/C=C/c2ccc(O)c(O)c2)C1` (stereo not given), the results for the IC50 in [1] and in [7] were 58.8 µM and 64.2 µM, respectively. Further, the inhibition in assay [2] and in [8] was above 30% in each case.

As to `O=C1CCC(O)(CCOC(=O)/C=C/c2ccc(O)c(O)c2)CC1`, the IC50 in assay [3] is 12.5 µM. Besides, in assay [4], the inhibition is above 30%.

On to `CCCCOC(=O)[C@H]1c2c(/C=C/C(=O)O[C@H](Cc3ccc(O)c(O)c3)C(=O)O)ccc(O)c2O[C@@H]1c1ccc(O)c(O)c1`, for which the inhibition in assay [9], in assay [5], in assay [2], in assay [8], in assay [12] and in assay [4] was above 30% throughout. Also, the IC50 is 24.5 µM in [10]; 14.8 µM in assay [1]; 15.5 µM in assay [7]; 1.79 µM in assay [11]; 3.46 µM in [3]; 3.25 µM in assay [6].

`O=C1c2c(O)cc(O)cc2O[C@H](c2cc(O)c(O)c(O)c2)[C@@H]1O`: the inhibition in assay [9], in assay [2], in assay [8], in assay [12] and in [4] was above 30% throughout. In addition, the IC50 is 9.33 µM in assay [10]; 20.3 µM in [1]; 11.9 µM in [7]; 1.74 µM in [11]; 28.8 µM in [3].

For the compound `COc1cc(C(O)C(CO)Oc2ccc(/C=C\CO)cc2OC)ccc1O` (stereo not given), in assay [3], the IC50 was found to be 9.91 µM. The inhibition in assay [4] is above 30%.

`C[C@]12CCC[C@@](C)(C(=O)O)[C@@H]1CCC1=CC(=O)CC[C@@H]12`: in [7], the IC50 was determined as 33.3 µM. In addition, in assay [8], the inhibition was above 30%.

Take `CC(C)CC(=O)OC(C(=O)O)C(C)C` (stereo not given): the IC50 in assay [10] worked out at 42.5 µM; in [1] it was 38.2 µM; in assay [7], 23.3 µM; in assay [3] it was 14.3 µM; in assay [6] it was 10.6 µM. In addition, the inhibition in assay [5], in assay [2], in assay [8], in [12] and in [4] was above 30% in each case.

On to `CNC(=O)C(CCc1ccccc1)NC(=O)C(CC(=O)NO)CC(C)C` (stereo not given), for which the inhibition in [9], in assay [5], in [8] and in assay [12] was above 30% in each case. In addition, the IC50 in assay [10] was 0.0064 µM; in assay [7], 0.0036 µM; in assay [11], 0.0082 µM; in assay [6], 0.0041 µM.

Take `O=C1c2c(O)cc(O)cc2O[C@H](c2ccc(O)c(O)c2)[C@H]1O`: the inhibition in assay [9], in assay [2], in [8], in assay [12] and in assay [4] was above 30% each time.

For `COc1cc(C[C@@H](CO)[C@H](CO)Cc2ccc(O)c(OC)c2)ccc1O` [(+)-SECOISOLARICIRESINOL], the inhibition in [5] was above 30%. Moreover, the half-inhibitory concentration (IC50) in assay [6] was determined as 50.1 µM.

As for `O=C1c2c(O)cc(O)cc2O[C@]2(c3ccc(O)cc3)Oc3cc(O)c4c(c3[C@@]12O)O[C@H](c1ccc(O)cc1)CC4` [DAPHNODORIN F], the IC50 in assay [10] was 13.2 µM; in [1], 22.3 µM; in [7] it was 23.3 µM; in assay [3], 21.2 µM. The inhibition in assay [2], in assay [8], in assay [12] and in [4] was above 30% each time.

Take `O=C(c1c(O)cc(O)cc1O)C1c2c(cc(O)c3c2O[C@H](c2ccc(O)cc2)[C@@H](O)C3)OC1c1ccc(O)cc1` (stereo not given in full) [DIHYDRODAPHNODORIN B]: the half-inhibitory concentration (IC50) came to 43.5 µM in [10], 25.6 µM in [1], 14.1 µM in assay [7] and 10.2 µM in assay [3]. Also, the inhibition in assay [2], in [8], in assay [12] and in [4] was above 30% in each case.

For `C[C@@H]1O[C@@H](O[C@@H]2[C@@H](O)[C@H](OCCc3ccc(O)c(O)c3)O[C@H](COC(=O)/C=C/c3ccc(O)c(O)c3)[C@H]2O)[C@H](O)[C@H](O)[C@H]1O` [ISOACTEOSIDE], the inhibition in assay [9], in [2], in assay [8], in [12] and in [4] was above 30% each time. Further, the concentration for half-maximal inhibition (IC50) is 11.1 µM in assay [10]; 91.4 µM in assay [1]; 8.96 µM in [7]; 8.22 µM in assay [11]; 14.3 µM in assay [3].

For `O=c1cc(-c2ccc(O)c(O)c2)oc2cc(O)cc(O)c12` [LUTEOLIN], the inhibition in assay [9], in [2], in assay [8], in [12] and in assay [4] was above 30% in each case. Also, the IC50 amounted to 10 µM in assay [10]; 16.2 µM in assay [1]; 3.61 µM in assay [7]; 0.98 µM in assay [11]; 5.62 µM in [3].

As to `COC(=O)C1(O)CC(OC(=O)/C=C/c2ccc(O)c(O)c2)C(O)C(OC(=O)/C=C/c2ccc(O)c(O)c2)C1` (stereo not given) [MACRATHOIN F], the inhibition in [9], in assay [5], in [2], in assay [8], in assay [12] and in assay [4] was above 30% each time. Moreover, the concentration for half-maximal inhibition (IC50) in assay [10] came to 7.62 µM; in assay [1], 10.4 µM; in assay [7], 3.88 µM; in [11], 1.2 µM; in assay [3], 11.6 µM; in assay [6], 16.3 µM.

Regarding `COC(=O)[C@@H](Cc1ccc(O)c(O)c1)OC(=O)/C=C/c1ccc(O)c(O)c1` [METHYL ROSMARINATE], the inhibition in assay [9], in assay [5], in [2], in [8], in assay [12] and in assay [4] was above 30% in each case. Also, the IC50 was determined as 29 µM in assay [10]; 28.3 µM in assay [1]; 3.58 µM in assay [7]; 2.75 µM in assay [11]; 0.61 µM in assay [3]; 14.7 µM in assay [6].

In the case of `Oc1cc(O)cc(/C=C/c2ccc(O)cc2O)c1` [OXYRESVERATROL], the IC50 in [7] was found to be 27.6 µM. Also, in [8], the inhibition was above 30%.

For the compound `O=c1c(O)c(-c2ccc(O)c(O)c2)oc2cc(O)cc(O)c12` [QUERCETIN], the inhibition in assay [9], in [2], in assay [8], in assay [12] and in assay [4] was above 30% each time. Moreover, the IC50 in assay [10] amounted to 8.46 µM; in assay [1], 5.57 µM; in [7], 6.68 µM; in assay [11] it was 10.2 µM; in assay [3], 1.61 µM.

For the origin of these results see ChEMBL document CHEMBL2046344, “Natural products as a gold mine for selective matrix metalloproteinases inhibitors” (Bioorg Med Chem, 2012).
